Where “and” joins values, the source holds several entries; their conditions need not be identical. Identical values can stand only once.
What was measured:
[1] = target: T1, Angiotensin II receptor (AT-1) type-1 (Rattus norvegicus, UniProt P29089+P25095); experiment: Specific binding inhibition of [125I]AII to Angiotensin II receptor, type 1 in rat liver membrane; format: cell membranes
T1 sequence (P29089 whole entry): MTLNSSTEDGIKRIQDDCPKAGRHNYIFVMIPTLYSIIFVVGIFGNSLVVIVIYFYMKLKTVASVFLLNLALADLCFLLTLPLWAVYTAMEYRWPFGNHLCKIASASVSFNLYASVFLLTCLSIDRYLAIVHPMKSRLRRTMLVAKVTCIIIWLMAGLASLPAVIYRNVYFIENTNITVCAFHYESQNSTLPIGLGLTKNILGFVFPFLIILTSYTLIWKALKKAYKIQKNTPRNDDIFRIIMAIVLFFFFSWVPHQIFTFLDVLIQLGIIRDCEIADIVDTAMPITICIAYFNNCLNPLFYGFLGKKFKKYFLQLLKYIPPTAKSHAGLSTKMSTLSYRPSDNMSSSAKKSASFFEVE
T1 sequence (P25095 whole entry): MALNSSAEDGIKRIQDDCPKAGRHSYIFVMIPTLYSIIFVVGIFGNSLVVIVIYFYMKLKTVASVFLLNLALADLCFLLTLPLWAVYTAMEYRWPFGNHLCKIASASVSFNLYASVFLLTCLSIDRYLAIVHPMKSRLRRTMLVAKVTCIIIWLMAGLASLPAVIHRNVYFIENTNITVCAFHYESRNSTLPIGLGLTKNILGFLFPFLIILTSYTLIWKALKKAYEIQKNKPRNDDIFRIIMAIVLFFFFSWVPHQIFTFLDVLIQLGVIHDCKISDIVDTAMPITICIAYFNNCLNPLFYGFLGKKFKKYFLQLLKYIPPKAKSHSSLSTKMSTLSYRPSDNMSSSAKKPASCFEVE

[2] = target: T2, Angiotensin II receptor (AT-1) type-1 (Rattus norvegicus) (UniProt P29089+P25095); experiment: Inhibition of pressor response induced by infusion of AII in rats when dose is administered intravenously; format: functional
Outline: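 Normotensive Sprague-Dawley pithed rats (n = 4), BP recorded by carotid catheter. AII 0.75 μg/kg injected via jugular vein; three control responses taken. Each later AII challenge followed, by 5 min, an iv injection of antagonist at increasing doses, in water or water with 2 equiv NaOH.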

[3] = target: T2, Angiotensin II receptor (AT-1) type-1 (Rattus norvegicus); experiment: Inhibition of pressor response induced by infusion of angiotensin II in rats, administered perorally; format: functional
Outline: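 Sprague-Dawley rats (n = 18-28) dosed by gastric tube in groups; vehicle water or water with 2 equiv NaOH; controls given water. At 50 min rats anaesthetised, pithed, ventilated, with carotid and jugular catheters. At 1 h post-dose AII 0.75 μg/kg iv given.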

Row | IC50 [1] [nM] | ID50 [2] | ID50 [3] | Compound
1 | 1.5 | 0.06 mg/kg | 3.55 mg/kg | CCCCc1nc(SC)c(C(=O)NCC(=O)O)n1Cc1ccc(-c2ccccc2S(=O)(=O)NC(=O)NCCC)cc1
2 | 0.2 |  |  | CCCNC(=O)NS(=O)(=O)c1ccccc1-c1ccc(Cn2c(CCC)nc(SC)c2C(=O)O)cc1
3 | 36 | 5.6 mg/kg | > 30 mg/kg | CCCCc1nc(SC)c(C(=O)O)n1Cc1ccc(-c2ccccc2S(N)(=O)=O)cc1
4 | 0.2 |  | 2.75 mg/kg | CCCCc1nc(SCSC)c(C(=O)O)n1Cc1ccc(-c2ccccc2S(=O)(=O)NC(=O)NCCC)cc1
5 | 4.7 |  |  | CCCCc1nc(SC)c(C(=O)O)n1Cc1ccc(-c2ccccc2S(=O)(=O)NC(=O)N(CC)CC)cc1
6 | 2.1 | 0.02 mg/kg | 4.86 mg/kg | CCCCc1nc(SC)c(C(=O)NC)n1Cc1ccc(-c2ccccc2S(=O)(=O)NC(=O)NCCC)cc1
7 |  | 0.17 mg/kg | 1.12 mg/kg | CCCCc1nc(SC)c(C(=O)O)n1Cc1ccc(-c2ccccc2S(=O)(=O)NC(=O)NCC)cc1
8 | 0.5 | 0.07 mg/kg | 0.73 mg/kg | CCCCc1nc(SC(F)F)c(C(=O)O)n1Cc1ccc(-c2ccccc2S(=O)(=O)NC(=O)NCCC)cc1
9 | 0.9 | 0.07 mg/kg | 0.38 mg/kg | CCCCc1nc(SC)c(C(=O)O)n1Cc1ccc(-c2ccccc2S(=O)(=O)NC(=O)OCC)cc1
10 | 0.3 | 0.11 mg/kg and 0.13 mg/kg | 0.7 mg/kg and 0.4 mg/kg | CCCCc1nc(SC)c(C(=O)O)n1Cc1ccc(-c2ccccc2S(=O)(=O)NC(=O)NCCC)cc1
11 | 1 | 0.13 mg/kg | 2.02 mg/kg | CCCCc1nc(SC)c(C(=O)O)n1Cc1ccc(-c2ccccc2S(=O)(=O)NC(C)=O)cc1
12 | 1.7 | 0.09 mg/kg | 3.01 mg/kg | CCCCc1nc(SC)c(C(=O)NC(C)=O)n1Cc1ccc(-c2ccccc2S(=O)(=O)NC(=O)NCCC)cc1
13 | 0.9 | 0.1 mg/kg | 1.54 mg/kg | CCCCc1nc(SC)c(C(=O)O)n1Cc1ccc(-c2ccccc2S(=O)(=O)NC(=O)OC)cc1

The next lines start with the molecule.

Row | Compound | IC50 [1] [nM] | ID50 [2] | ID50 [3]
14 | CCCCc1nc(SC)c(C(=O)OCc2ccccc2)n1Cc1ccc(-c2ccccc2S(=O)(=O)NC(=O)NCCC)cc1 | 0.1 | 0.2 mg/kg | 1.73 mg/kg
15 | CCCCc1nc(SCCCCOC(C)=O)c(C(=O)O)n1Cc1ccc(-c2ccccc2S(=O)(=O)NC(=O)NCCC)cc1 | 0.3 | 0.6 mg/kg | > 10 mg/kg
16 | CCCCc1nc(Sc2ccccc2)c(C(=O)O)n1Cc1ccc(-c2ccccc2S(=O)(=O)NC(=O)NCCC)cc1 | 0.3 | 0.67 mg/kg | > 10 mg/kg
17 | CCCCc1nc(Cl)c(C(=O)O)n1Cc1ccc(-c2ccccc2S(=O)(=O)NC(=O)NCCC)cc1 | 1 | 0.16 mg/kg | 3.1 mg/kg
18 | CCCNC(=O)NS(=O)(=O)c1ccccc1-c1ccc(Cn2c(C3CC3)nc(SC)c2C(=O)O)cc1 | 7.7 |  | 
19 | CCCCc1nc(S(C)(=O)=O)c(C(=O)O)n1Cc1ccc(-c2ccccc2S(=O)(=O)NC(=O)NCCC)cc1 | 3.2 | 0.06 mg/kg | > 10 mg/kg
20 | CCCCc1nc(C(=O)O)c(SC)n1Cc1ccc(-c2ccccc2S(=O)(=O)NC(=O)NCCC)cc1 | 103 |  | 
21 | CCCCc1nc(SC)cn1Cc1ccc(-c2ccccc2S(=O)(=O)NC(=O)NCCC)cc1 | 2.6 | 0.7 mg/kg | > 10 mg/kg
22 | CCCCc1nc(SC)c(C(=O)OCC)n1Cc1ccc(-c2ccccc2S(=O)(=O)N(C)C(=O)NCCC)cc1 | 78 |  | 
23 | CCCCc1nc(SCC(F)(F)C(F)(F)CO)c(C(=O)O)n1Cc1ccc(-c2ccccc2S(=O)(=O)NC(=O)NCCC)cc1 | 0.3 | 0.83 mg/kg | 5.3 mg/kg
24 | CCCCc1nc(SC)c(C(=O)NC(C(=O)O)C(C)CC)n1Cc1ccc(-c2ccccc2S(=O)(=O)NC(=O)NCCC)cc1 (centres undefined) | 0.3 | 0.37 mg/kg | 2.11 mg/kg
25 | CCCCc1nc(SC)c(C(=O)O)n1Cc1ccc(-c2ccccc2C(=O)NC(=O)NCCC)cc1 | 114 |  | 
26 | CCCCc1nc(SCC(F)(F)F)c(C(=O)O)n1Cc1ccc(-c2ccccc2S(=O)(=O)NC(=O)NCCC)cc1 | 0.6 | 0.8 mg/kg | 2.28 mg/kg
